Assay results reported in ChEMBL document CHEMBL3112453, “Novel lung adenocarcinoma and nuclear factor-kappa B (NF-κB) inhibitors: synthesis and evaluation of lantadene congeners” (Eur J Med Chem, 2014).

Assays:
[1] = Inhibition of TNF-alpha-induced NF-kappaB (unknown origin) activation transfected in human A549 cells after 7 hrs by bright-glo luciferase reporter gene assay; format: cell-based
In short: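 A549 cells co-transfected with pNF-κB-Luc and pSV-β-galactosidase (internal control) using lipofectamine. Medium changed at 6 h, cells cultured a further 6 h, then given TNF-α 15 ng/ml and compound together for 7 h. Read-out is Bright-Glo luciferase, corrected for background and viability and expressed relative to TNF-α-only cells. IC50 from a variable-slope sigmoidal fit.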

A549 [2] = test: Cytotoxicity against human A549 cells after 48 hrs by MTT assay; format: functional, cell-based
In short: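 A549 cells grown in RPMI with 5% FBS and 1% penicillin-streptomycin. Seeded at 4000 cells/well, attached overnight, then exposed to compound at 0.01–100 µmol for 48 h. MTT added for 4 h, formazan dissolved in DMSO, absorbance read at 570 nm. Mean of at least three independent experiments, each in triplicate.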

A549 [3] = test: Cytotoxicity against human A549 cells transfected with NF-kappaB assessed as reduction of cell viability relative to control; format: cell-based; design: concentration or dose not given beside the values
[4] = Metabolic stability in 80% human plasma assessed as compound remaining at 5 mg/ml measured at 120 mins by HPLC analysis; format: ADME, cell-free; conditions: read-out: Stability
In short: (§1)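 Human plasma at 80%, diluted with isotonic phosphate buffer pH 7.4, 37 °C in a water bath. Compound stock is 5 mg/ml in THF, diluted 1:10 into the plasma. Samples were taken at 0, 15, 30, 60 and 120 min, quenched in ACN, centrifuged 5 min, and the supernatant analysed by HPLC for ester remaining.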

[5] = Metabolic stability in 80% human plasma assessed as compound remaining at 5 mg/ml measured at 60 mins by HPLC analysis; format: ADME, cell-free; conditions: read-out: Stability; in short: as §1
[6] = Metabolic stability in 80% human plasma assessed as compound remaining at 5 mg/ml measured at 15 mins by HPLC analysis; format: ADME, cell-free; conditions: read-out: Stability; in short: as §1
[7] = Chemical stability in simulated gastric fluid assessed as compound remaining at 5 mg/ml at pH 2 measured at 2 hrs by HPLC analysis; format: physicochemical; conditions: read-out: Stability
In short: (§2)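 Stability in simulated gastric fluid, HCl buffer pH 2, 37 °C in a water bath. Compound stock is 5 mg/ml in THF, diluted 1:10 into buffer. Samples were taken at 0, 2, 5, 8 and 12 h, diluted with ACN and analysed by HPLC. % remaining = peak area at each time / peak area at 0 min × 100.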

[8] = Chemical stability in simulated gastric fluid assessed as compound remaining at 5 mg/ml at pH 2 measured at 8 hrs by HPLC analysis; format: physicochemical; conditions: read-out: Stability; in short: as §2
[9] = Chemical stability in simulated gastric fluid assessed as compound remaining at 5 mg/ml at pH 2 measured at 5 hrs by HPLC analysis; format: physicochemical; conditions: read-out: Stability; in short: as §2
[10] = target: T1, Inhibitor of nuclear factor kappa-B kinase subunit beta (Homo sapiens, UniProt O14920); test: Inhibition of FLAG-tagged human recombinant IKKbeta phosphorylation expressed in baculovirus infected insect Sf9 cells after 1 hr by luminescence assay
T1 sequence (O14920 whole entry): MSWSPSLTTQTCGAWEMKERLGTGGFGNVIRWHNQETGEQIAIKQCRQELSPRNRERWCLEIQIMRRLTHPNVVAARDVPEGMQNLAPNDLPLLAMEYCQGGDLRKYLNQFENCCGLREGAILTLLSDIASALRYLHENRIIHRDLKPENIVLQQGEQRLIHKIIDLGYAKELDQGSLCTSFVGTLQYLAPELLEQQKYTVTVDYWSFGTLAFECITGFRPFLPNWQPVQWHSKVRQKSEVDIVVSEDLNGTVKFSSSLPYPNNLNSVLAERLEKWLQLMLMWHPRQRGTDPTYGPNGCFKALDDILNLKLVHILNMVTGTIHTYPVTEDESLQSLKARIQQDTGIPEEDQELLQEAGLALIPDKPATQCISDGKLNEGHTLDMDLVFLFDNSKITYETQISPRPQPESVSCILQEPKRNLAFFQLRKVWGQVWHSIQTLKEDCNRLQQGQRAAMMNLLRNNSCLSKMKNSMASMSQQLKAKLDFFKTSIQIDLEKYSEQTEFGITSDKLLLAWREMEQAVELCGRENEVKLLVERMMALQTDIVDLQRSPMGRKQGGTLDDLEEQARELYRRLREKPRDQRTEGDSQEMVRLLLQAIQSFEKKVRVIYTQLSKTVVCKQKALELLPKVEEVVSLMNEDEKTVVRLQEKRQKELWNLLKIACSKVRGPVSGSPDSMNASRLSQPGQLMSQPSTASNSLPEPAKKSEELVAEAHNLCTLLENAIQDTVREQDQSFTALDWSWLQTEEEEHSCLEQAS
In short: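 Kinase reaction ran 1 h at room temperature with bacterially expressed GST-IkBα substrate and 500 nmol ATP, in 25 mmol/l HEPES pH 7.5, 10 mmol/l Mg acetate, 1 mmol DTT, 0.01% BSA and 0.01% Tween20. Stopped with equal volume Kinase-Glo, 10 min RT, then luminescence of remaining ATP read.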

[11] = Metabolic stability in 80% human plasma assessed as compound remaining at 5 mg/ml measured at 30 mins by HPLC analysis; format: ADME, cell-free; conditions: read-out: Stability; in short: as §1
[12] = Chemical stability in simulated gastric fluid assessed as compound remaining at 5 mg/ml at pH 2 measured at 12 hrs by HPLC analysis; format: physicochemical; conditions: read-out: Stability; in short: as §2

Compound	IC50 [1] [µmol]	IC50 (A549 [2]) [µmol]	Activity (A549 [3]) [%]	other results
CC1(C)C[C@@H](O)[C@]2(C(=O)O)CC[C@]3(C)C(=CC[C@@H]4[C@@]5(C)CC[C@H](O)C(C)(C)[C@@H]5CC[C@]43C)[C@@H]2C1	> 10	> 10	< 5	–
CC(C)=CC(=O)O[C@@H]1CC(C)(C)C[C@H]2C3=CC[C@@H]4[C@@]5(C)CCC(=O)C(C)(C)[C@@H]5CC[C@@]4(C)[C@]3(C)CC[C@@]12C(=O)O	1.56	1.19	< 5	–
C/C=C(\C)C(=O)O[C@@H]1CC(C)(C)C[C@H]2C3=CC[C@@H]4[C@@]5(C)CC[C@H](OC(C)=O)C(C)(C)[C@@H]5CC[C@@]4(C)[C@]3(C)CC[C@@]12C(=O)O	2.8	5.42	< 5	–
CC(=O)O[C@H]1CC[C@]2(C)[C@H]3CC=C4[C@@H]5CC(C)(C)C[C@@H](OC(=O)C=C(C)C)[C@]5(C(=O)O)CC[C@@]4(C)[C@]3(C)CC[C@H]2C1(C)C	2.32	4.9	< 5	–
C/C=C(\C)C(=O)O[C@@H]1CC(C)(C)C[C@H]2C3=CC[C@@H]4[C@@]5(C)CC[C@H](OC(=O)c6ccccc6)C(C)(C)[C@@H]5CC[C@@]4(C)[C@]3(C)CC[C@@]12C(=O)O	5.04	7.36	< 5	–
CC(C)=CC(=O)O[C@@H]1CC(C)(C)C[C@H]2C3=CC[C@@H]4[C@@]5(C)CC[C@H](OC(=O)c6ccccc6)C(C)(C)[C@@H]5CC[C@@]4(C)[C@]3(C)CC[C@@]12C(=O)O	4.64	7.2	< 5	–
C/C=C(\C)C(=O)O[C@@H]1CC(C)(C)C[C@H]2C3=CC[C@@H]4[C@@]5(C)CC[C@H](OC(=O)c6ccccc6Cl)C(C)(C)[C@@H]5CC[C@@]4(C)[C@]3(C)CC[C@@]12C(=O)O	4.18	6.8	< 5	–
CC(C)=CC(=O)O[C@@H]1CC(C)(C)C[C@H]2C3=CC[C@@H]4[C@@]5(C)CC[C@H](OC(=O)c6ccccc6Cl)C(C)(C)[C@@H]5CC[C@@]4(C)[C@]3(C)CC[C@@]12C(=O)O	3.7	6.52	< 5	–
C/C=C(\C)C(=O)O[C@@H]1CC(C)(C)C[C@H]2C3=CC[C@@H]4[C@@]5(C)CC[C@H](OC(=O)/C=C/c6ccccc6)C(C)(C)[C@@H]5CC[C@@]4(C)[C@]3(C)CC[C@@]12C(=O)O	0.56	0.12	< 5	remaining at 2 h, 5 mg/ml [4]: 36.8%; remaining at 1 h, 5 mg/ml [5]: 46.8%; remaining at 0.25 h, 5 mg/ml [6]: 74.2%; remaining at 2 h, 5 mg/ml [7]: 96.4%; remaining at 8 h, 5 mg/ml [8]: 84.7%; remaining at 5 h, 5 mg/ml [9]: 90.7%; IC50 [10]: 1.2 µmol; remaining at 0.5 h, 5 mg/ml [11]: 54.7%; remaining at 12 h, 5 mg/ml [12]: 76.6%
CC(C)=CC(=O)O[C@@H]1CC(C)(C)C[C@H]2C3=CC[C@@H]4[C@@]5(C)CC[C@H](OC(=O)/C=C/c6ccccc6)C(C)(C)[C@@H]5CC[C@@]4(C)[C@]3(C)CC[C@@]12C(=O)O	0.42	0.08	< 5	remaining at 2 h, 5 mg/ml [4]: 39.2%; remaining at 1 h, 5 mg/ml [5]: 48.1%; remaining at 0.25 h, 5 mg/ml [6]: 74.7%; remaining at 2 h, 5 mg/ml [7]: 97.2%; remaining at 8 h, 5 mg/ml [8]: 87.6%; remaining at 5 h, 5 mg/ml [9]: 92.5%; IC50 [10]: 0.94 µmol; remaining at 0.5 h, 5 mg/ml [11]: 55.5%; remaining at 12 h, 5 mg/ml [12]: 81%
CC1(C)C[C@@H](OC(=O)c2ccccc2Cl)[C@]2(C(=O)O)CC[C@]3(C)C(=CC[C@@H]4[C@@]5(C)CCC(=O)C(C)(C)[C@@H]5CC[C@]43C)[C@@H]2C1	> 10	> 10	< 5	–
CC1(C)C[C@@H](OC(=O)/C=C/c2ccccc2)[C@]2(C(=O)O)CC[C@]3(C)C(=CC[C@@H]4[C@@]5(C)CCC(=O)C(C)(C)[C@@H]5CC[C@]43C)[C@@H]2C1	2.42	3.64	< 5	–
CC(=O)O[C@H]1CC[C@]2(C)[C@H]3CC=C4[C@@H]5CC(C)(C)C[C@@H](OC(C)=O)[C@]5(C(=O)O)CC[C@@]4(C)[C@]3(C)CC[C@H]2C1(C)C	> 10	> 10	< 5	–
COC(=O)[C@@]12CC[C@]3(C)C(=CC[C@@H]4[C@@]5(C)CC[C@H](O)C(C)(C)[C@@H]5CC[C@]43C)[C@@H]1CC(C)(C)C[C@H]2O	> 10	> 10	< 5	–
C/C=C(\C)C(=O)O[C@@H]1CC(C)(C)C[C@H]2C3=CC[C@@H]4[C@@]5(C)CC/C(=N\O)C(C)(C)[C@@H]5CC[C@@]4(C)[C@]3(C)CC[C@@]12C(=O)O	> 10	> 10	< 5	–
CC(C)=CC(=O)O[C@@H]1CC(C)(C)C[C@H]2C3=CC[C@@H]4[C@@]5(C)CC/C(=N\O)C(C)(C)[C@@H]5CC[C@@]4(C)[C@]3(C)CC[C@@]12C(=O)O	> 10	> 10	< 5	–
COC(=O)[C@@]12CC[C@]3(C)C(=CC[C@@H]4[C@@]5(C)CCC(=O)C(C)(C)[C@@H]5CC[C@]43C)[C@@H]1CC(C)(C)C[C@H]2O	> 10	> 10	< 5	–
CC1(C)C[C@@H](O)[C@]2(C(=O)O)CC[C@]3(C)C(=CC[C@@H]4[C@@]5(C)CCC(=O)C(C)(C)[C@@H]5CC[C@]43C)[C@@H]2C1	6.42	> 10	< 5	–
CC1(C)C[C@@H](OC(=O)c2ccccc2)[C@]2(C(=O)O)CC[C@]3(C)C(=CC[C@@H]4[C@@]5(C)CCC(=O)C(C)(C)[C@@H]5CC[C@]43C)[C@@H]2C1	> 10	> 10	< 5	–
C/C=C(/C)C(=O)O[C@@H]1CC(C)(C)C[C@H]2C3=CC[C@@H]4[C@@]5(C)CCC(=O)C(C)(C)[C@@H]5CC[C@@]4(C)[C@]3(C)CC[C@@]12C(=O)O [LANTADENE A]	1.06	2.84	< 5	–
C/C=C(/C)C(=O)O[C@@H]1CC(C)(C)C[C@H]2C3=CC[C@@H]4[C@@]5(C)CC[C@H](O)C(C)(C)[C@@H]5CC[C@@]4(C)[C@]3(C)CC[C@@]12C(=O)O [Reduced Lantadene A]	0.98	0.79	< 5	IC50 [10]: 2.62 µmol
CC(C)=CC(=O)O[C@@H]1CC(C)(C)C[C@H]2C3=CC[C@@H]4[C@@]5(C)CC[C@H](O)C(C)(C)[C@@H]5CC[C@@]4(C)[C@]3(C)CC[C@@]12C(=O)O [Reduced Lantadene B]	1.02	0.43	< 5	IC50 [10]: 4.24 µmol
